{
  "source": "ChEMBL document CHEMBL1146375",
  "about": "“Synthetic studies on novel benzimidazolopeptides with antimicrobial, cytotoxic and anthelmintic potential” (2007)",
  "data": [
    {"tested_on": "Bacillus subtilis", "experiment": "Antibacterial activity against Bacillus subtilis NCIM 2063 after 18 hrs by disc diffusion method", "format": "functional", "settings": "not given", "outline": "(§1)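 Modified Kirby-Bauer disc diffusion. Plates inoculated with spore suspension (about 6 × 10⁴ spores mL^-1). Sterile 6 mm paper discs carried test samples at 10 mg mL^-1; ciprofloxacin disc as reference, DMF disc as negative control. Plates held 18 h at 37 °C. Inhibition zone diameters (mm) averaged over triplicate sets.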", "units": {"inhibition zone (IZ)": "mm"}, "values": [
      {"smiles": "COC(=O)[C@@H]1CCCN1C(=O)[C@@H]1CCCN1C(=O)[C@@H]1CCCN1C(=O)c1cc(-c2nc3ccc([N+](=O)[O-])cc3[nH]2)ccc1O", "inhibition zone (IZ)": 14}
    ]},
    {"tested_on": "Staphylococcus aureus", "experiment": "Antibacterial activity against Staphylococcus aureus NCIM 2079 after 18 hrs by disc diffusion method", "format": "functional", "settings": "not given", "outline": "as §1", "units": {"inhibition zone (IZ)": "mm"}, "values": [
      {"smiles": "COC(=O)[C@@H]1CCCN1C(=O)[C@@H]1CCCN1C(=O)[C@@H]1CCCN1C(=O)c1cc(-c2nc3ccc([N+](=O)[O-])cc3[nH]2)ccc1O", "inhibition zone (IZ)": 11}
    ]},
    {"tested_on": "Pseudomonas aeruginosa", "experiment": "Antibacterial activity against Pseudomonas aeruginosa NCIM 2034 after 18 hrs by disc diffusion method", "format": "functional", "settings": "not given", "outline": "as §1", "units": {"inhibition zone (IZ)": "mm"}, "values": [
      {"smiles": "COC(=O)[C@@H]1CCCN1C(=O)[C@@H]1CCCN1C(=O)[C@@H]1CCCN1C(=O)c1cc(-c2nc3ccc([N+](=O)[O-])cc3[nH]2)ccc1O", "inhibition zone (IZ)": 27}
    ]},
    {"tested_on": "Escherichia coli", "experiment": "Antibacterial activity against Escherichia coli NCIM 2065 after 18 hrs by disc diffusion method", "format": "functional", "settings": "not given", "outline": "as §1", "units": {"inhibition zone (IZ)": "mm"}, "values": [
      {"smiles": "COC(=O)[C@@H]1CCCN1C(=O)[C@@H]1CCCN1C(=O)[C@@H]1CCCN1C(=O)c1cc(-c2nc3ccc([N+](=O)[O-])cc3[nH]2)ccc1O", "inhibition zone (IZ)": 17}
    ]},
    {"tested_on": "Candida albicans", "experiment": "Antifungal activity against Candida albicans MUCC 29 after 48 hrs by disc diffusion method", "format": "functional", "settings": "not given", "outline": "(§2)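 Agar well diffusion on plates inoculated with spore suspension in normal saline from cultures on Sabouraud's broth. Wells punched and loaded with test samples or griseofulvin at 10 mg mL^-1, with DMSO as negative control. Incubated 48 h at 37 °C.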", "units": {"inhibition zone (IZ)": "mm"}, "values": [
      {"smiles": "COC(=O)[C@@H]1CCCN1C(=O)[C@@H]1CCCN1C(=O)[C@@H]1CCCN1C(=O)c1cc(-c2nc3ccc([N+](=O)[O-])cc3[nH]2)ccc1O", "inhibition zone (IZ)": 24}
    ]},
    {"tested_on": "Microsporum audouinii", "experiment": "Antifungal activity against Microsporum audouinii MUCC 545 after 48 hrs by disc diffusion method", "format": "functional", "settings": "not given", "outline": "as §2", "units": {"inhibition zone (IZ)": "mm"}, "values": [
      {"smiles": "COC(=O)[C@@H]1CCCN1C(=O)[C@@H]1CCCN1C(=O)[C@@H]1CCCN1C(=O)c1cc(-c2nc3ccc([N+](=O)[O-])cc3[nH]2)ccc1O", "inhibition zone (IZ)": 13}
    ]},
    {"tested_on": "Trichophyton benhamiae", "experiment": "Antifungal activity against Trichophyton mentagrophytes MUCC 665 after 48 hrs by disc diffusion method", "format": "functional, Arthroderma benhamiae", "settings": "not given", "outline": "as §2", "units": {"inhibition zone (IZ)": "mm"}, "values": [
      {"smiles": "COC(=O)[C@@H]1CCCN1C(=O)[C@@H]1CCCN1C(=O)[C@@H]1CCCN1C(=O)c1cc(-c2nc3ccc([N+](=O)[O-])cc3[nH]2)ccc1O", "inhibition zone (IZ)": 17}
    ]},
    {"tested_on": "Aspergillus niger", "experiment": "Antifungal activity against Aspergillus niger MUCC 177 after 48 hrs by disc diffusion method", "format": "functional", "settings": "not given", "outline": "as §2", "units": {"inhibition zone (IZ)": "mm"}, "values": [
      {"smiles": "COC(=O)[C@@H]1CCCN1C(=O)[C@@H]1CCCN1C(=O)[C@@H]1CCCN1C(=O)c1cc(-c2nc3ccc([N+](=O)[O-])cc3[nH]2)ccc1O", "inhibition zone (IZ)": 17}
    ]},
    {"tested_on": "Bacillus subtilis", "experiment": "Antibacterial activity against Bacillus subtilis NCIM 2063 after 18 hrs by tube dilution method", "format": "functional", "settings": "NCIM 2063, 18 h", "outline": "(§3)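 Tube dilution MIC. Stock diluted in sterile broth to seven concentrations from 200 to 3.1 […]. Each tube inoculated with one loopful of test bacterium and incubated 18 h at 37 °C. MIC read from presence or absence of growth.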", "units": {"MIC": "µg/mL"}, "values": [
      {"smiles": "COC(=O)[C@@H]1CCCN1C(=O)[C@@H]1CCCN1C(=O)[C@@H]1CCCN1C(=O)c1cc(-c2nc3ccc([N+](=O)[O-])cc3[nH]2)ccc1O", "MIC": 6}
    ]},
    {"tested_on": "Staphylococcus aureus", "experiment": "Antibacterial activity against Staphylococcus aureus NCIM 2079 after 18 hrs by tube dilution method", "format": "functional", "settings": "NCIM 2079, 18 h", "outline": "as §3", "units": {"MIC": "µg/mL"}, "values": [
      {"smiles": "COC(=O)[C@@H]1CCCN1C(=O)[C@@H]1CCCN1C(=O)[C@@H]1CCCN1C(=O)c1cc(-c2nc3ccc([N+](=O)[O-])cc3[nH]2)ccc1O", "MIC": 12.5}
    ]},
    {"tested_on": "Pseudomonas aeruginosa", "experiment": "Antibacterial activity against Pseudomonas aeruginosa NCIM 2034 after 18 hrs by tube dilution method", "format": "functional", "settings": "NCIM 2034, 18 h", "outline": "as §3", "units": {"MIC": "µg/mL"}, "values": [
      {"smiles": "COC(=O)[C@@H]1CCCN1C(=O)[C@@H]1CCCN1C(=O)[C@@H]1CCCN1C(=O)c1cc(-c2nc3ccc([N+](=O)[O-])cc3[nH]2)ccc1O", "MIC": 6}
    ]},
    {"tested_on": "Escherichia coli", "experiment": "Antibacterial activity against Escherichia coli NCIM 2065 after 18 hrs by tube dilution method", "format": "functional", "settings": "NCIM 2065, 18 h", "units": {"MIC": "µg/mL"}, "values": [
      {"smiles": "COC(=O)[C@@H]1CCCN1C(=O)[C@@H]1CCCN1C(=O)[C@@H]1CCCN1C(=O)c1cc(-c2nc3ccc([N+](=O)[O-])cc3[nH]2)ccc1O", "MIC": 25}
    ]},
    {"tested_on": "Candida albicans", "experiment": "Antifungal activity against Candida albicans MUCC 29 after 48 hrs by tube dilution method", "format": "functional", "settings": "not given", "outline": "(§4)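 Tube dilution MIC as for bacteria (seven concentrations, 200–3.1 […]), with DMSO in place of DMF. Tubes inoculated with fungal culture and incubated 48 h at 37 °C. MIC read from presence or absence of growth.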", "units": {"MIC": "µg/mL"}, "values": [
      {"smiles": "COC(=O)[C@@H]1CCCN1C(=O)[C@@H]1CCCN1C(=O)[C@@H]1CCCN1C(=O)c1cc(-c2nc3ccc([N+](=O)[O-])cc3[nH]2)ccc1O", "MIC": 6}
    ]},
    {"tested_on": "Microsporum audouinii", "experiment": "Antifungal activity against Microsporum audouinii MUCC 545 after 48 hrs by tube dilution method", "format": "functional", "settings": "not given", "outline": "as §4", "units": {"MIC": "µg/mL"}, "values": [
      {"smiles": "COC(=O)[C@@H]1CCCN1C(=O)[C@@H]1CCCN1C(=O)[C@@H]1CCCN1C(=O)c1cc(-c2nc3ccc([N+](=O)[O-])cc3[nH]2)ccc1O", "MIC": 6}
    ]},
    {"tested_on": "Trichophyton benhamiae", "experiment": "Antifungal activity against Trichophyton mentagrophytes MUCC 665 after 48 hrs by tube dilution method", "format": "functional, Arthroderma benhamiae", "settings": "not given", "outline": "as §4", "units": {"MIC": "µg/mL"}, "values": [
      {"smiles": "COC(=O)[C@@H]1CCCN1C(=O)[C@@H]1CCCN1C(=O)[C@@H]1CCCN1C(=O)c1cc(-c2nc3ccc([N+](=O)[O-])cc3[nH]2)ccc1O", "MIC": 12.5}
    ]},
    {"tested_on": "Eudrilus", "experiment": "Anthelmintic activity against Eudrilus sp. assessed as mean paralyzing time", "format": "functional", "settings": "not given", "outline": "(§5)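 Earthworms exposed to test suspensions at 2 mg mL^-1 (0.2% w/v), made by triturating compound with Tween 80 (0.5%) and distilled water, then mechanically stirred 30 min. Mebendazole suspension prepared alike as reference. Paralysis and death times recorded; death confirmed by no movement in 50 °C water. Means from triplicate sets.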", "units": {"Time": "min"}, "values": [
      {"smiles": "COC(=O)[C@@H]1CCCN1C(=O)[C@@H]1CCCN1C(=O)[C@@H]1CCCN1C(=O)c1cc(-c2nc3ccc([N+](=O)[O-])cc3[nH]2)ccc1O", "Time": 26.67}
    ]},
    {"tested_on": "Eudrilus", "experiment": "Anthelmintic activity against Eudrilus sp. assessed as mean death time", "format": "functional", "settings": "not given", "outline": "(§6)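 Earthworms exposed to test suspensions at 2 mg mL−1, prepared by triturating compound with Tween 80 (0.5%) and distilled water, stirring 30 min, then diluting to 0.2% w/v. Mebendazole suspension was made the same way. Death was confirmed by moving worms into 50 °C warm water and looking for movement. Mean death time (min) taken from triplicate sets.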", "units": {"Time": "min"}, "values": [
      {"smiles": "COC(=O)[C@@H]1CCCN1C(=O)[C@@H]1CCCN1C(=O)[C@@H]1CCCN1C(=O)c1cc(-c2nc3ccc([N+](=O)[O-])cc3[nH]2)ccc1O", "Time": 37.44}
    ]},
    {"tested_on": "not listed separately", "experiment": "Anthelmintic activity against Megascoplex konkanensis ICARBC 211 assessed as mean paralyzing time", "format": "functional", "settings": "not given", "outline": "as §5", "units": {"TIME": "h"}, "values": [
      {"smiles": "COC(=O)[C@@H]1CCCN1C(=O)[C@@H]1CCCN1C(=O)[C@@H]1CCCN1C(=O)c1cc(-c2nc3ccc([N+](=O)[O-])cc3[nH]2)ccc1O", "TIME": 0.425}
    ]},
    {"tested_on": "not listed separately", "experiment": "Anthelmintic activity against Megascoplex konkanensis ICARBC 211 assessed as mean death time", "format": "functional", "settings": "not given", "outline": "as §5", "units": {"TIME": "h"}, "values": [
      {"smiles": "COC(=O)[C@@H]1CCCN1C(=O)[C@@H]1CCCN1C(=O)[C@@H]1CCCN1C(=O)c1cc(-c2nc3ccc([N+](=O)[O-])cc3[nH]2)ccc1O", "TIME": 0.569}
    ]},
    {"tested_on": "Pontoscolex corethrurus", "experiment": "Anthelmintic activity against Pontoscolex corethrurus ICARBC 408 assessed as mean paralyzing time", "format": "functional", "settings": "not given", "outline": "as §5", "units": {"Time": "min"}, "values": [
      {"smiles": "COC(=O)[C@@H]1CCCN1C(=O)[C@@H]1CCCN1C(=O)[C@@H]1CCCN1C(=O)c1cc(-c2nc3ccc([N+](=O)[O-])cc3[nH]2)ccc1O", "Time": 30.59}
    ]},
    {"tested_on": "Pontoscolex corethrurus", "experiment": "Anthelmintic activity against Pontoscolex corethrurus ICARBC 408 assessed as mean death time", "format": "functional", "settings": "not given", "outline": "as §6", "units": {"Time": "min"}, "values": [
      {"smiles": "COC(=O)[C@@H]1CCCN1C(=O)[C@@H]1CCCN1C(=O)[C@@H]1CCCN1C(=O)c1cc(-c2nc3ccc([N+](=O)[O-])cc3[nH]2)ccc1O", "Time": 40.38}
    ]}
  ]
}
